One data set is described as follows: Body weight measurement. It counts as in vivo, mouse. Particulars: Dmd C3333Y mice from 4 weeks of age; AGR mimics 10 mg/kg subQ every three days; Nifenazone 10 mg/kg i.p. daily. The method, boiled down:
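Weighed weekly in male Dmd WT (scramble- or vehicle-treated) and Dmd C3333Y mice during dosing from 4 weeks of age, to 16 weeks for the i.p. drug arm. AGR-Scr and AGR-H19 mut served as control mimics. Mean±SD, n=5 mice/group, two-way ANOVA.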

Data set [1] has as its system Dmd C3333Y mice. Description: Fibrotic area in the heart of treated Dmd C3333Y mice. It counts as in vivo, mouse. Particulars: 4 to 24 weeks of age, AGR mimics 10 mg/kg subQ every three days, Nifenazone 10 mg/kg i.p. daily, n=5. The method, boiled down:
(§1)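 Male and female Dmd WT and Dmd C3333Y mice were dosed from 4 weeks to 16 or 24 weeks of age. […] Groups were randomised by age and sex. Left ventricular values or cardiac fibrotic area percentage are reported as mean±SD, n=5/group, one-way ANOVA.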

The nature of a further data set: Blood biochemistry. Particulars: Dmd C3333Y mice from 4 weeks of age; AGR mimics 10 mg/kg subQ every three days; Nifenazone 10 mg/kg i.p. daily. It counts as in vivo, mouse.
For data set [2], the system named is Dmd C3333Y mice. The data set is described as follows: IF staining of DMD and Ub-DMD. Particulars: Dmd C3333Y mice QUA, AGR mimics 10 mg/kg subQ every three days, Nifenazone 10 mg/kg i.p. daily, n=5. Format: in vivo, mouse. The essentials: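 Quadriceps sections from Dmd WT and Dmd C3333Y mice on control or test mimics, vehicle, or daily i.p. drug were immunostained for DMD and Ub-DMD (Lys3584). Intensity was quantified from average staining intensity and percentage of positively stained cells. Mean±SD, n=5 animals/group, one-way ANOVA.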

The next data set concerns mdx mice. Description: IF staining of DMD and Ub-DMD in QUA of mdx mice with PPMO23 exon skipping. Format: in vivo, mouse. Particulars: PPMO23 15 mg/kg i.v. biweekly alone, or with AGR-H19 10 mg/kg s.q. every three days or Nifenazone 10 mg/kg i.p. daily; 4 to 24 weeks of age; n=5. The method, boiled down: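 Controls were male C57BL/10J mice on scramble RNA plus vehicle, and mdx mice on scramble. Quadriceps were immunostained for DMD and Ub-DMD, and intensity was scored as average intensity × percentage positive cells. Mean±SD, n=5/condition, one-way ANOVA.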

The test system of data set [3] is hiPS-SkMCs. Description: IF staining / IB of DMD and Ub-DMD. Particulars: iPS-SkMCs and iPS-CMs derived from BMD patients; Nifenazone 10 μM, 72 hours. Format: cell-based, human. The essentials: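 Skeletal muscle cells came from iPSCs reprogrammed from fibroblasts of a healthy donor (GM09503) and four BMD donors (GM04981, GM02298, GM05089, GM04569). iPSCs were kept feeder-free on Matrigel in mTeSR1. For IF, myoblasts on collagen I-coated coverslips grew to confluence, then spent 4 days in myotube medium before 4% paraformaldehyde fixation. IF intensity combined average staining and percentage of positive cells; n=5 independent experiments, two-way ANOVA. Immunoblots were repeated twice.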

Data set [4] relates to Dmd C3333Y mice. The data set is described as follows: Forelimb grip strength test of treated Dmd C3333Y mice. Particulars: AGR mimics 10 mg/kg subQ every three days, Nifenazone 10 mg/kg i.p. daily. It counts as in vivo, mouse.
Data set [5] concerns Dmd C3333Y mice. Description: Echocardiography. It counts as in vivo, mouse. Particulars: 4 to 24 weeks of age, AGR mimics 10 mg/kg subQ every three days, Nifenazone 10 mg/kg i.p. daily, n=5. The essentials: as §1
Data set [6] deals with hiPS-SkMCs. The data set is described as follows: Immunoprecipitation and immunoblotting in hiPS-SkMCs. It counts as cell-based, human. Particulars: IB; for Ub-DMD in K3584R mutant knockin BMD iPS-SkMCs: GM04981 K3584R. In general terms: Immunoblotting shows a protein as a band on a membrane.
The target in a further data set is TRIM63 (Homo sapiens, UniProt Q969Q1). The data set is described as follows: Screen of small molecule inhibitors targeting TRIM63. Particulars: library of 2027 bioactive compounds; Ub-DMD (Lys3584) antibody, OD450. Format: biochemical. The method, boiled down: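 The library screen measured DMD poly-ubiquitination by sandwich ELISA, with His6-TUBE capture and Ub-DMD (Lys3584) antibody detection read at OD450. Background-subtracted mean absorbance per compound was normalised to DMSO-treated samples and expressed as log2 fold change.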

Data set [7] can be described thus: Serum IGF1 and IGF2 concentration. It counts as in vivo, mouse. Particulars: Dmd C3333Y mice; 10 mg/kg subQ every three days. The essentials:
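Serum IGF1 and IGF2 were measured in Dmd WT and Dmd C3333Y mice under the treatment arms. AGR mimics were dosed from 4 weeks of age to 16 or 24 weeks. Mean±SD, n=5 mice/group, one-way ANOVA.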

Another data set relates to indicated genes. The data set is described as follows: RT-qPCR of indicated genes and microRNAs. Particulars: Dmd C3333Y QUA; 10 mg/kg subQ every three days.
Another data set in a line: Pharmacokinetics. It counts as in vivo, mouse. Particulars: biotin-labeled, 10 mg/kg single dose, wild type C57BL/6 mice, 3–72 hours; dot-blot, n=5 animals per time point. The method, boiled down:
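A single 10 mg/kg dose of biotinylated H19 mimic (i.p. or subQ) or AGR-H19 (subQ) was given to wild type C57BL/6 mice. Muscle, heart, liver, kidney and lung were taken at 3, 12, 24, 48 or 72 h. Small RNA was dot-blotted against a 2-fold standard series of 1 μg–1 pg and detected with streptavidin-HRP. Levels are given as ng/g tissue, with PK parameters from nonlinear regression. n=5/time point.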

Chain of TRIM63 (Q969Q1 whole entry): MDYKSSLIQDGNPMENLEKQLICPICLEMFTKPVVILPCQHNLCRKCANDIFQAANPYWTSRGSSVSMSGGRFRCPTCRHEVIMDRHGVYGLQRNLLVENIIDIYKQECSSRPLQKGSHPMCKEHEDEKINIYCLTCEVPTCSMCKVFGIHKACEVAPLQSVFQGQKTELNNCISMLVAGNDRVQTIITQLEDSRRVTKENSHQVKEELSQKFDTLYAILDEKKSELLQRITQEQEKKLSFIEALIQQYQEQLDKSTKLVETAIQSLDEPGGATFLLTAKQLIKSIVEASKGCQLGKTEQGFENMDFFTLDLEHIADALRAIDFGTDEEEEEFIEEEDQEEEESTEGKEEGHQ

On to `Cc1c(NC(=O)c2cccnc2)c(=O)n(-c2ccccc2)n1C` [Nifenazone], for which the Body weight entry in “Body weight measurement” is on record as “minimally affected”. Also, the “Fibrotic area in the heart” value with Dmd C3333Y mice [1] was “reduced”. Moreover, in “Blood biochemistry”, the “Liver or kidney function” value was “minimally affected”. Moreover, in the data set with Dmd C3333Y mice [2], the “Dystrophin level in skeletal muscle” value was “restored” and the “Ub-DMD level in skeletal muscle” value is “decreased”. In addition, in the data set with mdx mice, the “Dystrophin protein in skeletal muscle of mdx mice” value (shortened to “Dystrophin protein … of mdx mice”) was “significantly increased” and the “Ub-DMD (poly-Ub) in skeletal muscle of mdx mice” value (“Ub-DMD (poly-Ub)” below) is “reduced”. Besides, in the data set on hiPS-SkMCs [3], the Dystrophin protein stability result is given as “stabilized dystrophin” and the “Status of Ub-DMD (Lys3584)” value is listed as “attenuated”. Also, the Muscle strength entry with Dmd C3333Y mice [4] is “significantly improved”. Moreover, in the data set on Dmd C3333Y mice [5], the “Heart function (left ventricular ejection fraction and fraction shortening)” value is “improved”. The “Ub-DMD in K3584R mutant knockin BMD iPS-SkMCs” value with hiPS-SkMCs [6] is “minimally affected”. Moreover, the “Ub-DMD in hiPS-SkMCs upon NIF treatment” value in the data set with hiPS-SkMCs [6] (vehicle or NIF) is “inhibited”. Besides, the “Inhibition of the enzymatic activities of TRIM63 in vitro (screen)” value at TRIM63 is reported as “effective inhibition”.
“N-terminal-ELTNEIPAELTNEIPA-Linker-5'-[2’-F-C][2’-F-U][2’-F-C][2’-F-U][2’-F-U][2’-F-U][2’-F-G][2’-F-U][2’-F-U][2’-F-U][2’-F-C][2’-F-U][2’-F-G][2’-F-A][2’-F-G][2’-F-C][2’-F-U][2’-F-U][2’-F-U][2’-F-C][2’-F-C][2’-F-U][2’-F-G][2’-F-U][2’-F-C][2’-F-U][2’-F-U][2’-F-U][2’-F-C][2’-F-C]-3' [AGR-H19]”: the Body weight result in “Body weight measurement” is listed as “minimal effects”. In addition, the “Fibrotic area in the heart” value in the data set with Dmd C3333Y mice [1] was “reduced”. Also, in “Blood biochemistry”, the “Liver or kidney function” value was “minimal effects”. In the data set with Dmd C3333Y mice [2], the “Dystrophin level in skeletal muscle” value is given as “elevated” and the “Ub-DMD level in skeletal muscle” value is recorded as “reduced”. Besides, in the data set with mdx mice, the “Dystrophin protein … of mdx mice” value is “significantly increased” and the “Ub-DMD (poly-Ub)” value is listed as “reduced”. The “Serum IGF1/IGF2” value in data set [7] was “minimal effects”. Besides, in the data set on indicated genes, the “Expression status of microRNAs tested” value is listed as “minimal effects”. The Muscle strength entry in the data set on Dmd C3333Y mice [4] was “improved”. Further, the “Heart function (left ventricular ejection fraction and fraction shortening)” value in the data set with Dmd C3333Y mice [5] was “increased”. Besides, in the data set with hiPS-SkMCs [6], the “Ub-DMD in K3584R mutant knockin BMD iPS-SkMCs” value is “minimally affected”. The “Amount in skeletal and cardiac muscles after dosing” value in “Pharmacokinetics” is listed as “substantial amount”.
Consider RXRRBRRXRRBRXB [PPMO23], for which, in the data set on mdx mice, the “Dystrophin protein … of mdx mice” value is listed as “partially restored” and the “Ub-DMD (poly-Ub)” value is reported as “robust”.

(Values after article PMC7951180 (Nature cell biology, 2020).)
